Results pooled from the literature.
PTPN1: Tyrosine-protein phosphatase non-receptor type 1 (PTPN1, Homo sapiens, UniProt P18031)
TDP1: Tyrosyl-DNA phosphodiesterase 1 (TDP1, Homo sapiens, UniProt Q9NUW8)
PRMT3: Protein arginine N-methyltransferase 3 (PRMT3, Homo sapiens, UniProt O60678)
LDHA: L-lactate dehydrogenase A chain (LDHA, Homo sapiens, UniProt P00338)
NTRK1: High affinity nerve growth factor receptor (NTRK1, Homo sapiens, UniProt P04629)

SMILES	target	assay	setting	IC50
N[C@@H](Cc1ccc(C(F)(F)P(=O)(O)O)cc1)C(=O)O	PTPN1	enzyme activity, inhibitor, absorbance	–	500 µM
Clc1ccc2c(c1)N(CCCN1CCN(CCCc3ccccc3)CC1)c1ccccc1S2	Glutathione reductase, mitochondrial (GSR, Homo sapiens, UniProt P00390)	enzyme activity, inhibitor, absorbance	–	> 100 µM
CCOc1ccc2c(-c3cc(C)nc(Nc4cc(OC)cc(C(F)(F)F)c4)n3)cnn2n1	Homeodomain-interacting protein kinase 4 (HIPK4, Homo sapiens, UniProt Q8NE63)	enzyme activity, inhibitor	–	> 10 µM
COc1cc2c(OC)nc3c4cc5c(cc4cc(OCCCN4CCC(N6CCCCC6)CC4)c3c2cc1OC)OCO5	TDP1	enzyme activity, inhibitor	–	11 µM
C[C@@H]1C[C@H]2O[C@@H]2/C=C\C=C\C(=O)Cc2c(Cl)c(O)cc(O)c2C(=O)O1	Mitogen-activated protein kinase kinase kinase 7 (MAP3K7, Homo sapiens, UniProt O43318)	enzyme activity, inhibitor, ATP luminescence	–	> 10 µM
Nc1ncnc2c1ncn2[C@@H]1O[C@H](CSCCNC(=O)NCCc2ccccc2)[C@@H](O)[C@H]1O	PRMT3	enzyme activity, inhibitor, fluorescence	–	> 100 µM
O=C(Nc1cccc(NS(=O)(=O)c2ccc3oc4cc([N+](=O)[O-])ccc4c3c2)c1)C1(O)CC1	LDHA	enzyme activity, inhibitor	–	0.757 µM
CC(C)(C)n1nc(-c2cnc3cc(OC4CC4)ccc3c2)c(C(N)=O)c1N	Receptor-interacting serine/threonine-protein kinase 2 (RIPK2, Homo sapiens, UniProt O43353)	cell-free assay	–	1.71 µM
O=C(c1ccc(O)cc1O)[C@H](O)[C@@H](O)c1ccc(O)cc1	Amine oxidase [flavin-containing] A (MAOA, Homo sapiens, UniProt P21397)	enzyme activity, inhibitor	–	0.62 µM
C=CC(=O)Nc1cc(Nc2nccc(Nc3cc(Cl)c(F)cc3C(C)(C)O)n2)c(OC)cc1N1CC[C@@H](N(C)C)C1	NTRK1	enzyme activity, inhibitor	with preincubation	> 10 µM
CCn1ncc2c1-c1cnc(N)c(c1)O[C@H](C)c1cc(F)ccc1-c1nn(C)nc1C2	NTRK1	enzyme activity, inhibitor	–	0.26 µM
CC1=C[C@@]2(C[C@H](C)[C@H]3CC=C(C)C(=O)[C@@H]3O2)OC1=O	PTPN1	enzyme activity, inhibitor	–	> 500 µM
CCCCN1/C(=C/C=C/c2sc3ccc(Br)cc3[n+]2CCCC)Sc2ccc(Br)cc21	PRMT3	enzyme activity, inhibitor, radiometric	–	3.17 µM
CCOCc1nc(O)c(-c2nnc(Cc3ccc(Cl)cn3)o2)c(O)c1-c1c(OC)cccc1OC	Histamine H2 receptor (HRH2, Homo sapiens, UniProt P25021)	ligand displacement, radioligand	–	> 30 µM
COc1cc2c(OC)nc3c4cc5c(cc4cc(OCCCN4CCCC4)c3c2cc1OC)OCO5	TDP1	enzyme activity, inhibitor	–	5.5 to 13 µM
Cc1ccc(NC(=O)c2ccc(C)c(C(F)(F)F)c2)cc1C#Cc1nn(C2CCC(O)CC2)c2ncnc(N)c12 (stereo not shown)	NTRK1	enzyme activity, inhibitor, radiometric	–	> 10 µM
Nc1ncnc2c1ncn2[C@@H]1O[C@H](CSCCNC(=O)Nc2ccc(F)cc2)[C@@H](O)[C@H]1O	PRMT3	enzyme activity, inhibitor, fluorescence	–	2 µM
Fc1ccc(CN(CC(F)(F)F)C2CCN(CCCc3c[nH]c4ccc(Cn5cncn5)cc34)CC2)cc1	Voltage-dependent T-type calcium channel subunit alpha-1I (CACNA1I, Homo sapiens, UniProt Q9P0X4)	ion current, patch clamp	–	0.0007 µM
COc1cc(-c2cc(=O)c3c(O)c(OC)c(O[C@@H]4O[C@H](CO)[C@@H](O)[C@H](O)[C@H]4O[C@@H]4O[C@H](CO)[C@@H](O)[C@H](O)[C@H]4O)cc3o2)ccc1O	LDHA	enzyme activity, inhibitor	pH 7.4	260 µM
